Ten compounds from ChEMBL document CHEMBL1799947, “Synthesis, transport and antiviral activity of Ala-Ser and Val-Ser prodrugs of cidofovir” (Bioorg Med Chem Lett, 2011) can be followed below.

One series concerns Human betaherpesvirus 5. Kind of series: Antiviral activity against Human cytomegalovirus Towne infected in HFF cells assessed as reduction in plaque formation after 10 days. The format is functional, organism-based. Particulars: Human betaherpesvirus 5, Towne, 240 h. In short, it runs like this:
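HCMV plaque reduction assay incubated 10 days, with ganciclovir as the positive control.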

Series [1] can be described thus: (§1) Cytotoxicity against HFF cells. Format: cell-based. The note with it: human, HFF cells.
Series [2] is described as follows: Antiviral activity against Cowpox virus Brighton infected in HFF cells assessed as reduction in plaque formation after 3 days. Format: functional, cell-based, Cowpox virus (Brighton Red). The note with it: 72 h.
In series [3] the test system is Vaccinia virus. Kind of series: Antiviral activity against Vaccinia virus Copenhagen infected in HFF cells assessed as reduction in plaque formation after 3 days. The format is functional, organism-based. The note with it: Orthopoxvirus vaccinia, 72 h.
Series [4] relates to Plasma. Kind of series: Drug uptake in fasted Albino Sprague-Dawley rat plasma at 10 mg/kg administered into gastrointestinal tract measured up to 4 hrs. Format: ADME, organism-based. Set-up: dose 10 mg/kg. The note with it: in vivo, other. The method, boiled down: (§2)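 Rats received 3 mg of drug (about 10 mg/kg) by direct injection into the gastrointestinal tract. Plasma was sampled over a 4 h time course. Read-out was dose-corrected total cidofovir species in plasma.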

Series [5] in a line: Cytotoxicity against human KB cells after 48 hrs by crystal violet staining technique. Format: cell-based.
In series [6] the test system is Plasma. Kind of series: Prodrug conversion in CFW Swiss-Webster mouse plasma assessed as cidofovir monoethyl ester formation at 10 mg/kg administered through oral gavage. Format: ADME, organism-based. Also on record: dose 10 mg/kg, route oral. The note with it: in vivo.
Series [7] has as its system Vaccinia virus. Kind of series: Antiviral activity against Vaccinia virus Copenhagen infected in HFF cells assessed as reduction in plaque formation up to 100 uM after 3 days. Format: functional, organism-based. The note with it: Orthopoxvirus vaccinia.
The subject of the next series is HFF. Described as §1. Format: cell-based. The note with it: human, hff.
For series [8], the system named is Plasma. Kind of series: Prodrug conversion in fasted Albino Sprague-Dawley rat assessed as increase of cidofovir species level in plasma at 10 mg/kg into gastrointestinal tract relative to cidofovir or cyclic cidofovir. The format is ADME, organism-based. Also on record: dose 10 mg/kg. Particulars: in vivo, other. The method, boiled down:
as §2

Active and inactive are the calls of the source. No cut-off for these calls is given here.

Usually IC50 stands for the concentration that inhibits the measured activity by half. Usually CC50 stands for the concentration at which the toxic effect on the cells reaches its halfway point. A lower CC50 goes with harm at low concentration. In the case of `Nc1ccn(C[C@@H](CO)OCP(=O)(O)O)c(=O)n1.O.O` [CIDOFOVIR], the IC50 came to 0.11 µM with Human betaherpesvirus 5, 30 µM in series [2] and 20 µM in the series with Vaccinia virus [3]. Further, in series [1], the half-maximal cytotoxic concentration (CC50) was greater than 100 µM. The Drug uptake result in the series on Plasma [4] is given as “Active”. In addition, the half-maximal cytotoxic concentration (CC50) at 48 h in series [5] is greater than 100 µM.

For the compound `COC(=O)[C@H](COP1(=O)CO[C@@H](Cn2ccc(N)nc2=O)CO1)NC(=O)[C@@H](N)C(C)C` (some centres undefined), the IC50 was 0.3 µM in the series with Human betaherpesvirus 5, greater than 30 µM in series [2] and 100 µM with Vaccinia virus [3]. Moreover, the CC50 in [1] was greater than 100 µM. In addition, the CC50 at 48 h in series [5] was greater than 100 µM.

As for `CCOP(=O)(CO[C@H](CO)Cn1ccc(N)nc1=O)OC[C@H](NC(=O)[C@@H](N)C(C)C)C(=O)OC` (some centres undefined), the result in the series on Plasma [6] was Active. Also, in the series with Plasma [4], the Drug uptake entry is given as “Not Active”.

Turning to `CCOP(=O)(O)CO[C@H](CO)Cn1ccc(N)nc1=O`, the outcome in the series with Vaccinia virus [7] was inactive.

Take `CC(C)OC(=O)[C@H](COP1(=O)CO[C@@H](Cn2ccc(N)nc2=O)CO1)NC(=O)[C@H](N)C(C)C` (some centres undefined): the Drug uptake entry in the series on Plasma [4] is listed as “Active”.

Consider `CC(C)OC(=O)[C@H](COP(=O)(O)CO[C@H](CO)Cn1ccc(N)nc1=O)NC(=O)[C@@H](N)C(C)C`, for which the IC50 in the series with Human betaherpesvirus 5 is 0.32 µM; in series [2] it was greater than 100 µM; in the series with Vaccinia virus [3], greater than 100 µM. In series [5], this compound yielded a 50% cytotoxic concentration (CC50) at 48 h greater than 100 µM.

On to `Nc1ccn(C[C@H]2COP(=O)(O)CO2)c(=O)n1` [CYCLIC CIDOFOVIR], for which the IC50 amounted to 0.25 µM in the series on Human betaherpesvirus 5, 30 µM in series [2] and 40 µM with Vaccinia virus [3]. In the series with HFF, this compound gave a 50% cytotoxic concentration (CC50) of 100 µM. Also, the Drug uptake entry with Plasma [4] was “Active”. The same compound displayed a cytotoxic concentration (CC50) at 48 h in series [5] greater than 100 µM.

`CC(C)OC(=O)[C@H](COP(=O)(O)CO[C@H](CO)Cn1ccc(N)nc1=O)NC(=O)[C@H](N)C(C)C` (mixture of isomers): the half-maximal inhibitory concentration (IC50) with Human betaherpesvirus 5 was 1.3 µM; in [2] it was greater than 100 µM; in the series with Vaccinia virus [3], greater than 100 µM. The “fold change (FC)” value in the series with Plasma [8] is on record as 15. For the same compound, in the series with Plasma [4], the Drug uptake entry is reported as “Active”. Also, in [5], the CC50 at 48 h is greater than 100 µM.

For the compound `CCOP(=O)(CO[C@H](CO)Cn1ccc(N)nc1=O)OC[C@H](NC(=O)[C@H](C)N)C(=O)OC` (some centres undefined), the outcome with Plasma [6] was Active. Further, in the series on Plasma [4], the Drug uptake result is “Active”.

On to `Nc1ncnc2c1ncn2[C@@H]1O[C@H](CO)[C@@H](O)[C@@H]1O` [VIDARABINE], for which, in the series on Vaccinia virus [3], the half-inhibitory concentration (IC50) turned out to be 2 µM.
